procasp3 activ – activators of human procaspase-3 D3A mutant, primary screen, biochemical, absorbance, PC-3 D3A mutant, single concentration; Caspase-3 (Homo sapiens), P42574; recombinant procaspase-3 D3A, Ac-DEVD-pNA absorbance 405 nm; activation, % at 8.5 µM; actives 0.11% (n = 330,000); AID 463141, 2010;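 active = activation above the mean of all tested compounds plus 3 SD, cut at about 21% in these data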;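 also: 0% = DMSO alone and 100% = DMSO wells spiked with extra 5 µM PC-3 D3A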
Target sequence (P42574 whole entry D9A/D28A/D175A): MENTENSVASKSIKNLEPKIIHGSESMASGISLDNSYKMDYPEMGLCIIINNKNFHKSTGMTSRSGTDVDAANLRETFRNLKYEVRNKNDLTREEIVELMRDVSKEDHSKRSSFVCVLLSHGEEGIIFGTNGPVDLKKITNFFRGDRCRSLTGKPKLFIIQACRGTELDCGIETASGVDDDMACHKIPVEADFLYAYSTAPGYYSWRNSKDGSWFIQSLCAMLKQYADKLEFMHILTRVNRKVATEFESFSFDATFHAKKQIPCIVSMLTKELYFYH
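Assay system – Procaspase-3 D3A mutant, all three cleavage aspartates alanine · Controls – DMSO-only low control, 5 µM PC-3 D3A high control · Schedule – 1 h compound preincubation, 2 h substrate hydrolysis at 25 °C · Signal – 405 nm absorbance of p-nitroaniline, reads at 0 and 120 min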
procasp7 counter – procaspase-7 activators, primary screen, counter-screen for procaspase-3 activator project, biochemical, absorbance, HTS, human; recombinant procaspase-7, Ac-DEVD-pNA absorbance 405 nm; D23A/D198A/D206A triple mutant, cannot self-cleave; scale: DMSO 0, 5 µM enzyme 100; activation, % at 8.5 µM; actives 0.093% (n = 330,000); Caspase-7 (Homo sapiens), P55210; AID 463210, 2010;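 active = percent activation above the screen-wide mean plus 3 SD, cut at about 25% in these data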
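System: Uncleavable procaspase-7 mutant enzyme; Amount: 2 µM procaspase-7 mutant as dispensed; Schedule: 1 h compound preincubation, 2 h substrate cleavage, 25 °C; Measured by: 405 nm absorbance of p-nitroaniline; Evaluation: percent activation from buffer-corrected 0–120 min absorbance change; Control set: low DMSO alone, high DMSO plus 5 µM PC-7.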
PolyA inhibitor – polyadenylation inhibitors in yeast reporter cells, primary screen, luminescence, S. cerevisiae. S. cerevisiae SKY197-pL101 polyadenylation reporter, beta-gal luminescence; efflux-impaired pdr1/pdr3 knockout yeast; score 100 = 6 SD above DMSO. activity score, % at 12 µM. actives 0.02% (n = 300,000);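 active = lowest replicate activity score at least 50, where 100 means six control SD above control mean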;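 also: yeast exposed to compound for 9 h at 30 °C; higher score means more reporter readthrough which indicates perturbed polyadenylation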
AHR act – AHR activators, primary screen, cell-based, luminescence, luciferase reporter, human; Aryl hydrocarbon receptor (Homo sapiens), P35869; AHR-responsive luciferase reporter cells; activation, % at 5 µM; actives 2.5% (n = 320,000); AID 2796, 2010; in the data active = activation above about 47%;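 also: 0% = vehicle wells and 100% = reference agonist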
* marks the source's active call; other numbers are inactive results; x = not tested or not shown. This is a sample that favours compounds with a hit; in the whole collection about 2.6% have one here.

SMILES | procasp3 activ | procasp7 counter | PolyA inhibitor | AHR act
Cc1cc(=O)[nH]c(/N=C(\N)Nc2ccc3c(c2)OCCO3)n1 | 2.7 | 4.8 | -1.0 | 8.5
O=C(COc1ccc(S(=O)(=O)N2CCOCC2)cc1)NC1CC1 | 4.0 | 5.2 | 15.5 | -0.7
CCC(=O)NNc1nc2c(C)cc(C)cc2s1 | 1.1 | 2.3 | -7.7 | 62.2*
O=C(NC1CCCCCCC1)c1ccc2c(c1)OCO2 | 2.4 | 4.5 | 5.7 | 68.7*
N#C/C(=C\c1ccc([N+](=O)[O-])cc1)C(=O)Nc1ccccc1O | -4.0 | -4.7 | -0.3 | 42.3
COc1cc2sc(NC(=O)c3ccco3)nc2cc1Cl | 5.6 | 2.5 | -1.9 | 49.5*
CCc1ccc(/C=N/Nc2ncnc3nc[nH]c23)cc1 | 5.5 | 5.2 | 2.4 | 44.5
CC1(C)CC(=O)C2=C(C1)Nc1cc(Cl)ccc1S2 | -10.8 | -15.6 | 12.9 | 53.1*
Clc1cccc(/C=N/Nc2nnc(Cl)c3ccccc23)c1 | -6.7 | 8.1 | -11.4 | 50.4*
O=C(NC1CC1)c1ccc(Cl)c(S(=O)(=O)N2CCOCC2)c1 | -2.2 | -1.4 | 7.6 | -1.0
CC(=O)c1ccc2c3c(cccc13)C(=O)N(CCc1ccccc1)C2=O | 5.5 | 1.8 | -8.0 | 72.0*
Cc1cc2cc(C)c(NCCNC(=O)c3ccccc3)nc2cc1C | 2.0 | 5.6 | 8.5 | 63.3*
COc1ccc2nc(-c3cccc(N)c3)[nH]c2c1 | -3.0 | -6.5 | 18.9 | 23.7
COc1cccc(OC)c1C(=O)Nc1ccc(C(=O)NCc2ccccc2)cc1 | 3.8 | -2.7 | -25.2 | -6.9
Cn1c(C(=O)Nc2ccccc2)cc2sccc21 | 8.9 | 2.6 | -12.5 | 56.5*
Cn1cncc1C#Cc1ccc2cc(CCO)oc(=O)c2c1 | 3.5 | -1.0 | x | 48.5*
Cc1cc(=O)n2[nH]c(N)c(N=Nc3ccccc3F)c2n1 | -12.0 | -3.2 | -4.8 | 14.2
CN(C)S(=O)(=O)N1CCN(CC(O)COc2ccc(-c3ccccc3)cc2)CC1 (stereo not drawn) | 0.8 | -1.7 | 5.3 | -1.4
Cc1nc(S/C(=C/c2ccc(-c3ccc(C(=O)O)cc3)o2)C(=O)O)n[nH]1 | -9.2 | -11.3 | -11.1 | 1.0
O=C(N=Nc1c(O)n(C2OC(=O)c3ccccc32)c2ccccc12)c1ccco1 (stereo not drawn) | 4.9 | -11.4 | -19.8 | 2.1
CCOc1ccc2nc(NCCNC(=O)C(C)C)c(C)cc2c1 | -15.0 | 5.3 | 5.4 | 47.7*
CCOc1ccc(CN2CCN(CC3CC3)CC2CCO)cc1 (stereo not drawn) | 5.2 | -5.5 | 16.4 | 3.7
O=C(Nc1ccccc1)N1CCn2c1nc1ccccc12 | -7.0 | 2.1 | -27.8 | 50.6*
COc1cc(-c2cc(-c3ccc(O)cc3)nc(N)c2C#N)ccc1O | 3.8 | 7.9 | 10.7 | 3.2
CC(C)NC(=O)CC(=O)N/N=C/c1ccc(Br)cc1 | -5.3 | 5.9 | 13.1 | 53.1*
SMILES | procasp3 activ | procasp7 counter | PolyA inhibitor | AHR act
Cc1nn(C)cc1S(=O)(=O)N1CCN(c2ccccc2)CC1 | -3.3 | -2.8 | 2.7 | -1.1
Cc1ccc(S(=O)(=O)N2CC(O)C[C@H]2C(=O)OCC(=O)Nc2ccc(N3CCCCC3)cc2)cc1C (stereo partly drawn) | -8.2 | -2.4 | 0.1 | 3.8
C=C(C)COc1ccc(-c2[nH]ncc2Oc2ccc(OC)cc2)c(O)c1 | 3.1 | 2.2 | 18.1 | 15.1
CC(=O)c1c(C)[nH]c(C(=O)CSc2nnc(C)s2)c1C | 15.8 | 6.1 | 14.7 | 67.7*
CCc1cc2c(=O)c(-c3cscn3)coc2cc1O | 0.0 | -2.3 | -0.1 | 73.5*
COc1ccc2c(c1)C1=NN(/C(C)=C\C(C)=O)C(c3ccccc3)C1CC2 (stereo not drawn) | -29.5 | -58.9 | -18.4 | 83.5*
CCc1nc2c(sc3nc4c(cc32)COC(C)(C)C4)c(=O)n1Cc1ccco1 | 1.5 | 0.0 | -3.2 | 53.0*
O=C(CSc1ncnc2c1cnn2-c1ccccc1)NCC1CCCO1 (stereo not drawn) | 3.9 | 4.5 | 22.8 | 20.2
CN(C)CCCNc1oc(-c2ccccc2)nc1C#N | 1.9 | -3.1 | -4.4 | 0.8
COc1ccc(-c2cc(OC)c3ccccc3n2)cc1 | 2.1 | -1.5 | -25.4 | 59.9*

Compound activity deposited in PubChem by several laboratories.
